For one data set, the species on record is Homo sapiens. As to the kind of experiment: Selectivity ratio of IC50 for mTOR (unknown origin) to IC50 for PI3Kalpha (unknown origin).
In data set [1] the target is Serine/threonine-protein kinase mTOR (Homo sapiens, UniProt P42345). As to the kind of experiment: Inhibition of mTOR (unknown origin) using GFP-4E-BP1 as substrate after 1 hr by TR-FRET assay. Background: TR-FRET usually uses a lanthanide donor and a delayed reading to cut background.
Data set [2] has as its target Phosphatidylinositol 4,5-bisphosphate 3-kinase catalytic subunit alpha isoform (Homo sapiens, UniProt P42336). As to the kind of experiment: Inhibition of PI3Kalpha (unknown origin) using PIP2/PS as substrate after 1 hr by luciferase-based luminescence assay.
Data set [3] is described as follows: Apparent permeability across basolateral to apical side in human Caco2 cells at 10 uM after 1.5 hrs by LC/MS/MS analysis. The following applies: Caco-2. Type of data set: ADME, cell-based. (Caco-2 cells form a polarised layer with tight junctions and transporters.)
Data set [4] in a line: Cytotoxicity against human H460 cells harboring PIK3CA mutant assessed as growth inhibition after 4 days by CellTiter-Glo luminescent cell viability assay. The following applies: NCI-H460, 96 h. Type of data set: functional, cell-based. Put shortly:
(§1)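 Proliferation panel of human cancer lines carrying either a PIK3CA mutation or a PTEN deletion, with A549 as the one line carrying neither. Growth inhibition is reported as IC50.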
Background: ATP-based viability assays read luminescence as a measure of living cells.

Data set [5] is described as follows: Efflux ratio of apparent permeability across basolateral to apical side over apical to basolateral side in human Caco2 cells. In kind it is ADME, cell-based. The conditions noted are these: Caco-2.
The nature of data set [6]: Permeability of the compound after 5 hrs by PAMPA. The conditions noted are these: read-out: permeability. In kind it is physicochemical.
A further data set concerns SK-OV-3. The data set is described as follows: Cytotoxicity against human SKOV3 cells harboring PIK3CA mutant assessed as growth inhibition after 4 days by CellTiter-Glo luminescent cell viability assay. The conditions noted are these: SK-OV-3, 96 h. In kind it is functional, cell-based. A digest of the protocol: as §1
Another data set relates to U-87 MG. The data set is described as follows: Cytotoxicity against human U87MG cells harboring PTEN deletion mutant assessed as growth inhibition after 4 days by CellTiter-Glo luminescent cell viability assay. In kind it is functional, cell-based, U-87MG ATCC. The conditions noted are these: 96 h. Put shortly:
as §1

Data set [7] has as its target Phosphatidylinositol 4,5-bisphosphate 3-kinase catalytic subunit beta isoform (Homo sapiens, UniProt P42338). As to the kind of experiment: Inhibition of PI3Kbeta (unknown origin) using PIP2/PS as substrate after 1 hr by luciferase-based luminescence assay.
In data set [8] the target is T1, Phosphatidylinositol 4,5-bisphosphate 3-kinase catalytic subunit delta isoform (Homo sapiens, UniProt O00329).
T1 sequence (O00329 whole entry): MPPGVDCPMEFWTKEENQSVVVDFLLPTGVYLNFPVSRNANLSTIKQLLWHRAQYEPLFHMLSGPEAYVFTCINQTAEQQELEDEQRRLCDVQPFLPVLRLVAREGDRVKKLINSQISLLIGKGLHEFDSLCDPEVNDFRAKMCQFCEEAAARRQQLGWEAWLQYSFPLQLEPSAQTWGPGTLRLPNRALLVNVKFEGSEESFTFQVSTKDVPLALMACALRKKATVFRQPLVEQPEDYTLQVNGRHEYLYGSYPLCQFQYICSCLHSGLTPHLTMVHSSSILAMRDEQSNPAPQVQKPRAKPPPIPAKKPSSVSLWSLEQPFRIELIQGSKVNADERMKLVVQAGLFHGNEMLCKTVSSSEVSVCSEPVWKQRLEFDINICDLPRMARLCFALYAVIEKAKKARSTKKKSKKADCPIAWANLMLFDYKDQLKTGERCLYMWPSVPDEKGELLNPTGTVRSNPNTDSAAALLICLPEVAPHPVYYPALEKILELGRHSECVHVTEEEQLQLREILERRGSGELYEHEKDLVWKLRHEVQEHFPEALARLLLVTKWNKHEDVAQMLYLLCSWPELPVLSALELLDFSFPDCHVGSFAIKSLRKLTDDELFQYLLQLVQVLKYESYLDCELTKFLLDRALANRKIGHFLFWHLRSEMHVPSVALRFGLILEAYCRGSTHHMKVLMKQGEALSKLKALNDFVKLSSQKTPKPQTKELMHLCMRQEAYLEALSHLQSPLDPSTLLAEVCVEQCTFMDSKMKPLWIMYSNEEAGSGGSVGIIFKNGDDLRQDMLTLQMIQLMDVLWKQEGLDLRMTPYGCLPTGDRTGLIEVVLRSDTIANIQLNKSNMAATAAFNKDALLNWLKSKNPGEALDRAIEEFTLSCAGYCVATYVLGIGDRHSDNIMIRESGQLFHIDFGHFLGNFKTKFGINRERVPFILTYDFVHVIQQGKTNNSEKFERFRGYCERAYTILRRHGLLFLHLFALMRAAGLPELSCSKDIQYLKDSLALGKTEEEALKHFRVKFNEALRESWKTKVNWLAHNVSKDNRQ
The data set is described as follows: Inhibition of PI3Kdelta (unknown origin) using PIP2/PS as substrate after 1 hr by luciferase-based luminescence assay.

Data set [9] concerns the target Phosphatidylinositol 4,5-bisphosphate 3-kinase catalytic subunit gamma isoform (Homo sapiens, UniProt P48736). As to the kind of experiment: Inhibition of PI3Kgamma (unknown origin) using PIP2/PS as substrate after 1 hr by luciferase-based luminescence assay.
Data set [10] can be described thus: Apparent permeability across apical to basolateral side in human Caco2 cells at 10 uM after 1.5 hrs by LC/MS/MS analysis. The conditions noted are these: Caco-2. Type of data set: ADME, cell-based.
The next data set has as its system T47D. As to the kind of experiment: Cytotoxicity against human T47D cells harboring PIK3CA mutant assessed as growth inhibition after 4 days by CellTiter-Glo luminescent cell viability assay. Type of data set: functional, cell-based. The following applies: 96 h. Put shortly:
as §1

The next data set relates to NCI-H1975. As to the kind of experiment: Cytotoxicity against human NCI-H1975 cells harboring PIK3CA mutant assessed as growth inhibition after 4 days by CellTiter-Glo luminescent cell viability assay. In kind it is functional, cell-based. The conditions noted are these: NCI-H1975, 96 h. Put shortly: as §1
The next data set concerns A549. The data set is described as follows: Cytotoxicity against PTEN deletion mutant/PIK3CA mutant-deficient human A549 cells assessed as growth inhibition after 4 days by CellTiter-Glo luminescent cell viability assay. In kind it is functional, cell-based. The conditions noted are these: A549, 96 h. A digest of the protocol:
as §1

A short description of data set [11]: Inhibition of PI3K in human T47D cells assessed as inhibition of AKT phosphorylation at Ser 473 after 4 hrs by Western blot analysis. In kind it is cell-based.

SMILES strings stand for the structures.

Sequence of Phosphatidylinositol 4,5-bisphosphate 3-kinase catalytic subunit alpha isoform (P42336 whole entry, canonical isoform): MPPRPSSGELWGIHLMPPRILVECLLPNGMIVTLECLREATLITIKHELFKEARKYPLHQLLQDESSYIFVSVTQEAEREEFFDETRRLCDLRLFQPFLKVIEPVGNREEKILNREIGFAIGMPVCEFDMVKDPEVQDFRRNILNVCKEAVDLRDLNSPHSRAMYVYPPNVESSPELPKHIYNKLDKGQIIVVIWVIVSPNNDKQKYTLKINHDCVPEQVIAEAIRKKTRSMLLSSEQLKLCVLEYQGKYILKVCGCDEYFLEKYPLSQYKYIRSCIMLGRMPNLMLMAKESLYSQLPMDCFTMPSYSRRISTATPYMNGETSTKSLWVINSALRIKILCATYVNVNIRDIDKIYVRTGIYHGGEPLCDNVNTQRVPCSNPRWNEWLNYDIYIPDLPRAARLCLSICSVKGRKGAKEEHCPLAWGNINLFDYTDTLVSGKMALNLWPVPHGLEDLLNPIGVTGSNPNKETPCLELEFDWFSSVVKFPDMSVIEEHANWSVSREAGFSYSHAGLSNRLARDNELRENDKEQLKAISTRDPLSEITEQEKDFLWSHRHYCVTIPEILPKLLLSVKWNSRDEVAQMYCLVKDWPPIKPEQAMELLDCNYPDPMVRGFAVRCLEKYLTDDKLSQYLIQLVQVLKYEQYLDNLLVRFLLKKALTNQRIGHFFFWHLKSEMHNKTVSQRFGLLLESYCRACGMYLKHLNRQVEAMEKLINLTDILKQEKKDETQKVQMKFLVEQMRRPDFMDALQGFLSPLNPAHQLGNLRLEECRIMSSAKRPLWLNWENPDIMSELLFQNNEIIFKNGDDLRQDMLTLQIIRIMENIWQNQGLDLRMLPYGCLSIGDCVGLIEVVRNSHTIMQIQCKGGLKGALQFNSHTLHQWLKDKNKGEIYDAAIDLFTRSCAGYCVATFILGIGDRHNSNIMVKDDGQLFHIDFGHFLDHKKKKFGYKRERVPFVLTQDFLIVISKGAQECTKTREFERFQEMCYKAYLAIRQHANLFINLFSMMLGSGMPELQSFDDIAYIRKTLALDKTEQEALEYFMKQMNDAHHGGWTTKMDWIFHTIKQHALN
Sequence of Phosphatidylinositol 4,5-bisphosphate 3-kinase catalytic subunit gamma isoform (P48736 whole entry, canonical isoform): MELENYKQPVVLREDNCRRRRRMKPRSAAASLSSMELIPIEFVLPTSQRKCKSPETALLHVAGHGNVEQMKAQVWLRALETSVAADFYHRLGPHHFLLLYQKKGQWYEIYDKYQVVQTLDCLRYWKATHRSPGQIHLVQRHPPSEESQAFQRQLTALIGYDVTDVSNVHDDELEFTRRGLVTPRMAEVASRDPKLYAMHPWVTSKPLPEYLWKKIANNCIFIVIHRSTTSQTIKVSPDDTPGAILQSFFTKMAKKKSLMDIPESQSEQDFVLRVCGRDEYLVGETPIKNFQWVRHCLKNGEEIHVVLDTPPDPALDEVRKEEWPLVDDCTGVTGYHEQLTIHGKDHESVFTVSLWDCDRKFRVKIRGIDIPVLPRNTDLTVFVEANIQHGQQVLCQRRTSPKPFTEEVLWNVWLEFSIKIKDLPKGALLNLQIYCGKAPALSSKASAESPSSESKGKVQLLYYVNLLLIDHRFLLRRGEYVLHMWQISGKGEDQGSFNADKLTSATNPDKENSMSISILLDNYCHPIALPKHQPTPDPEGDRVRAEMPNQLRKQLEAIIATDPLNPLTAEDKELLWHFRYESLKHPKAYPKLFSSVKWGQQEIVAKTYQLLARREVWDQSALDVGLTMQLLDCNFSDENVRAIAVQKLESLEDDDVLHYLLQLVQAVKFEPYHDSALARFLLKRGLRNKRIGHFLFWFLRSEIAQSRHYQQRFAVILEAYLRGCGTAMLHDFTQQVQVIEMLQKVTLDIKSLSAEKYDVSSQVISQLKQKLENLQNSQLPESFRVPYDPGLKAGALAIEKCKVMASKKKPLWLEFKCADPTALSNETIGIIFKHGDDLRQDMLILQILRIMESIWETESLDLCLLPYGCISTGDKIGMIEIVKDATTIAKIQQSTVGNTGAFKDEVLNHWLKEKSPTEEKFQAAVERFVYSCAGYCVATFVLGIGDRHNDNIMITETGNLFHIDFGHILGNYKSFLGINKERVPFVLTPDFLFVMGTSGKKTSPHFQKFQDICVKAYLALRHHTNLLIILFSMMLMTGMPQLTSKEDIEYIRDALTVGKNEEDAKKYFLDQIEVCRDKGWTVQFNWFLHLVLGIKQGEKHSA
Sequence of Phosphatidylinositol 4,5-bisphosphate 3-kinase catalytic subunit beta isoform (P42338 whole entry, canonical isoform): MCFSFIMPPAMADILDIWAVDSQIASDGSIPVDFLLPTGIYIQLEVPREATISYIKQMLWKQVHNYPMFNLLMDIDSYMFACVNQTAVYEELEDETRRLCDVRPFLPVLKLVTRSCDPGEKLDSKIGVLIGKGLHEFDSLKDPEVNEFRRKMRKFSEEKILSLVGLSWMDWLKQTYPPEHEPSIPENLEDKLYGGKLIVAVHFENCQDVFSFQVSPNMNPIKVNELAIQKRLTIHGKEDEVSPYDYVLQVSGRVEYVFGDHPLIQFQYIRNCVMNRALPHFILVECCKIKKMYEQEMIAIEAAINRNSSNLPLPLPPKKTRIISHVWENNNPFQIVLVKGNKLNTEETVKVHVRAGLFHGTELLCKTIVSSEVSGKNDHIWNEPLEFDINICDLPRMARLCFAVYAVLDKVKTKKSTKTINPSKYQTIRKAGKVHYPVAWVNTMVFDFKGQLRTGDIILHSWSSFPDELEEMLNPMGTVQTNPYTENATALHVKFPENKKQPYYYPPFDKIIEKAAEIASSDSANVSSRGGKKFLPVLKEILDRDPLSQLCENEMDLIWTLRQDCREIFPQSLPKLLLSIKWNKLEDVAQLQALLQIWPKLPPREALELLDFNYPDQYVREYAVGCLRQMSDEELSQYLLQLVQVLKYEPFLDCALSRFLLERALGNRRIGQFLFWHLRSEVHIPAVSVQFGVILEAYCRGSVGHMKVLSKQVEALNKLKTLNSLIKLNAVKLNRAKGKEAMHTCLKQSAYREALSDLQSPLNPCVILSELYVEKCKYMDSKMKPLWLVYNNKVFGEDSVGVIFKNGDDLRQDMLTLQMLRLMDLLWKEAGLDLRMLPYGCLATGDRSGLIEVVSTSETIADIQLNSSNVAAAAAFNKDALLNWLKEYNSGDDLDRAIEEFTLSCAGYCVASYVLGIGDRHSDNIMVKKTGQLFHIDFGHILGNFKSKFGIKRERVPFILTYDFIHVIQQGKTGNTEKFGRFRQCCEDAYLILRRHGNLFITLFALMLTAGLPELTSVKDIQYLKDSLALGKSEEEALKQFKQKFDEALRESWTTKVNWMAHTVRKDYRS

Consider `O=S(=O)(Nc1cc(-c2cc3c(-c4ccncc4)ncnc3s2)cnc1Cl)c1ccc(Cl)s1`, for which the Ratio IC50 in the data set filed under Homo sapiens was found to be 172. For the same molecule, the results for the IC50 in data set [1] and in data set [2] were 25.8 nM and 0.15 nM, respectively.

Regarding `COc1ncc(-c2cc3c(-c4ccncc4)ccnc3cn2)cc1NS(=O)(=O)c1ccc(F)cc1F`, the Ratio IC50 in the data set listed under Homo sapiens is 3. Further, the IC50 (commonly the concentration at which inhibition is half-maximal) in data set [1] amounted to 3.04 nM; in data set [2], 1.02 nM.

As for `COc1ncc(-c2ccc3ncnc(-c4ccncc4)c3c2)cc1NS(=O)(=O)c1ccc(F)cc1F`, the Ratio IC50 in the data set filed under Homo sapiens turned out to be 2.1. Besides, the results for the IC50 in data set [1] and in data set [2] were 0.2 nM and 0.095 nM, respectively.

In the case of `COc1ncc(-c2ccc3nc(N)nc(-c4ccncc4)c3c2)cc1NS(=O)(=O)c1ccc(F)cc1F`, the Ratio IC50 in the data set filed under Homo sapiens is 4.1. Further, the IC50 in [1] is 0.29 nM; in [2] it was 0.07 nM.

With `COc1ncc(-c2cc3c(-c4ccncc4)ncnc3s2)cc1F`, in data set [2], the IC50 was > 2500 nM.

On to `COc1ncc(-c2ccc3nncc(-c4ccncc4)c3c2)cc1NS(=O)(=O)c1ccc(F)cc1F`, for which the Ratio IC50 in the data set listed under Homo sapiens is 80. Also, the results for the IC50 in data set [1] and in data set [2] were 21.6 nM and 0.27 nM, respectively.

`Cc1ncc(-c2cc3c(-c4ccncc4)ncnc3s2)cc1NS(=O)(=O)c1ccc(F)cc1F`: the Ratio IC50 in the data set filed under Homo sapiens was determined as 203. The IC50 in [1] was found to be 345 nM; in [2] it was 1.7 nM.

With `O=S(=O)(Nc1cc(-c2cc3c(-c4ccncc4)ncnc3s2)cnc1Cl)c1ccc(F)cc1F`, the Papp B→A (usually the apparent permeability from the basolateral to the apical side of a cell layer) at 1.5 h, 10 µM in data set [3] turned out to be 6.9 ×10⁻⁶ cm/s. For the same molecule, the concentration for half-maximal inhibition (IC50) in data set [4] was found to be 2940 nM; with SK-OV-3, 5200 nM; in the data set on U-87 MG, 4430 nM; in data set [7] it was 3.6 nM; in data set [8] it was 3.1 nM; in data set [9], 10.2 nM. Also, the IC50 is 1520 nM in the data set on T47D; 53.6 nM in [1]; 2200 nM in the data set on NCI-H1975; 0.23 nM in data set [2]; 8440 nM in the data set with A549. Moreover, the efflux ratio – broadly, the permeability from basolateral to apical divided by that in the opposite direction, in the common usage – in [5] was 1.4. The Ratio IC50 in the data set listed under Homo sapiens is 233. In [6], the Papp at 5 h was 7 ×10⁻⁶ cm/s. Further, the Papp A→B (usually the apparent permeability from the apical to the basolateral side of a cell layer) at 1.5 h, 10 µM in [10] amounted to 4.8 ×10⁻⁶ cm/s.

Regarding `O=S(=O)(Nc1cc(-c2cc3c(-c4ccncc4)ncnc3s2)cnc1Cl)c1ccc(F)cc1`, in the data set listed under Homo sapiens, the Ratio IC50 turned out to be 146. Also, the IC50 came to 43.7 nM in data set [1] and 0.3 nM in [2].

Take `COc1ncc(-c2cnc3nccc(-c4ccncc4)c3c2)cc1NS(=O)(=O)c1ccc(F)cc1F`: the Ratio IC50 in the data set filed under Homo sapiens was determined as 1.9. Also, the IC50 in data set [1] was determined as 66.7 nM; in [2], 34.7 nM.

For the molecule `COc1ncc(-c2cc3c(-c4ccncc4)ncnc3s2)cn1`, the midpoint of inhibition in data set [2], the IC50, lay at 3490 nM.

Turning to `COc1ncc(-c2cc3c(-c4ccncc4)ncnc3s2)cc1NS(=O)(=O)c1ccc(Cl)s1`, the Ratio IC50 in the data set filed under Homo sapiens was 52. Also, the results for the IC50 in data set [1] and in data set [2] were 67.9 nM and 1.3 nM, respectively.

On to `COc1ncc(-c2cc3c(-c4ccncc4)ncnc3s2)cc1NS(=O)(=O)c1ccc(C#N)cc1`, for which, in the data set listed under Homo sapiens, the Ratio IC50 is 100. Also, the figures for the half-inhibitory concentration (IC50) in [1] and in data set [2] were 363 nM and 3.6 nM, respectively.

Regarding `COc1ncc(-c2ccc3nccc(-c4ccncc4)c3c2)cc1NS(=O)(=O)c1ccc(F)cc1F`, in the data set listed under Homo sapiens, the Ratio IC50 amounted to 7.5. In addition, the IC50 amounted to 0.75 nM in data set [1] and 0.1 nM in data set [2].

As to `COc1ccc(-c2cc3c(-c4ccncc4)ncnc3s2)cn1`, the IC50 in data set [2] came out at 1230 nM.

Take `COc1ncc(-c2cc3c(-c4ccncc4)ncnc3s2)cc1NS(=O)(=O)c1ccc(C(F)(F)F)cc1`: the IC50 in [2] worked out at 17 nM.

For `COc1ncc(-c2sc3ncnc(-c4ccncc4)c3c2C)cc1NS(=O)(=O)c1ccc(F)cc1F`, half-maximal inhibition in [2] (IC50) was put at 72.3 nM.

For the molecule `COc1ncc(-c2cc3c(-c4ccncc4)ncnc3s2)cc1NS(C)(=O)=O`, the IC50 in data set [2] came to 43.1 nM.

In the case of `COc1ncc(-c2cc3c(-c4ccncc4)ncnc3s2)cc1NS(=O)(=O)c1ccc(F)cc1F`, the basolateral-to-apical permeability (Papp B→A) at 1.5 h, 10 µM in data set [3] was determined as 4.5 ×10⁻⁶ cm/s. Further, the IC50 in data set [4] is 420 nM; with SK-OV-3, 3740 nM; in the data set with U-87 MG it was 4400 nM; in data set [7] it was 22.5 nM; in data set [8] it was 13.3 nM; in [9] it was 21.1 nM. For the same molecule, the IC50 worked out at 660 nM in the data set on T47D; 218 nM in data set [1]; 1070 nM in the data set with NCI-H1975; 84.6 nM in [11]; 2.07 nM in data set [2]; 3180 nM in the data set on A549. Also, the efflux ratio in data set [5] was 0.8. Moreover, the Ratio IC50 in the data set listed under Homo sapiens stood at 105. In addition, in data set [6], the Papp at 5 h worked out at 8 ×10⁻⁶ cm/s. Moreover, in data set [10], the Papp A→B at 1.5 h, 10 µM is 5.6 ×10⁻⁶ cm/s.

Regarding `COc1ncc(-c2cnc3ncnc(-c4ccncc4)c3c2)cc1NS(=O)(=O)c1ccc(F)cc1F`, in the data set filed under Homo sapiens, the Ratio IC50 was determined as 1.2. In addition, the 50% inhibitory concentration (IC50) in [1] was determined as 62.3 nM; in data set [2], 51.7 nM.

In the case of `COc1ncc(-c2cnc3nc(N)nc(-c4ccncc4)c3c2)cc1NS(=O)(=O)c1ccc(F)cc1F`, the Ratio IC50 in the data set filed under Homo sapiens was 0.52.

(Values after ChEMBL document CHEMBL3576869 (ACS Med Chem Lett, 2015).)
